Experimental findings from ChEMBL document CHEMBL4350976, “Sequence modification of heptapeptide selected by phage display as homing device for HT-29 colon cancer cells to improve the anti-tumour activity of drug delivery systems” (Eur J Med Chem, 2019) are described below.

Broadly, the IC50 is the concentration needed to halve the response being measured. As a reminder, the inhibition in vivo is the change of the read-out against control, counted positive when it falls.

Molecules are shown by their SMILES. Where a SMILES comes first, the peptide text is derived from it. The star is where a group is joined. X1 = COc1cccc2c1C(=O)c1c(O)c3c(c(O)c1C2=O)C[C@@](O)(/C(C)=N/OCC(=O)*)C[C@@H]3O[C@H]1C[C@H](N)[C@H](O)[C@H](C)O1

A short description of data set [1]: Stability in serum free medium at 30 uM incubated for 3 hrs by LC/MS analysis. The essentials: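 Conjugates (30 μM) were incubated at 37 °C in serum-free medium. Samples were taken at 0 and 3 h, quenched with acetic acid, lyophilised, desalted on C18 spin columns and analysed by LC-MS.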
The nature of data set [2]: Stability in human plasma assessed as parent compound remaining at 30 uM measured after 1 hr by LC/MS analysis. Type of data set: ADME, cell-free. An outline of the steps: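 Conjugates were incubated in 90% human plasma from a healthy volunteer. Samples were taken at 0, 5 and 60 min and analysed by HPLC-MS.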
Data set [3] in a line: Drug metabolism in rat liver lysosomes homogenate assessed as Dau-containing metabolite formation at 0.05 ug/ul after 24 hrs by LC-MS analysis. It is filed as ADME, subcellular, Lysosome. The following applies: tissue homogenate. An outline of the steps: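 Conjugates and rat liver lysosomal homogenate were each used at 0.05 µg/µL. Samples were taken at 0, 1, 3, 6 and 24 h. Metabolites were identified by LC-MS on a C18 column with a formic acid/acetonitrile gradient.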

Data set [4] relates to U-87 MG. As to the kind of experiment: Cytostatic activity against human U87 cells preincubated for 24 hrs under serum free condition followed by compound washout and further incubation for 48 hrs in presence of serum by MTT assay. Type of data set: functional, cell-based, U-87MG ATCC. An outline of the steps: (§1)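 Cells were grown at 37 °C in 5% CO2 in medium with 10% heat-inactivated FBS (20% for OVCAR-3) plus penicillin/streptomycin. The medium was RPMI-1640 for most lines, DMEM for U-87 MG and MRC-5, and IMDM for PE/CA-PJ lines. Seeding was 3×10^3–10×10^3 cells per well. Cells had 24 h compound exposure, a wash, and 48 h further culture. Read-out was MTT, normalized to untreated cells and fitted by nonlinear regression for IC50.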
(Formazan colour is commonly taken as a measure of viable cells.)

Another data set has as its system MCF7. Put plainly: Cytostatic activity against human MCF7 cells preincubated for 24 hrs under serum free condition followed by compound washout and further incubation for 48 hrs in presence of serum by MTT assay. Type of data set: functional, cell-based. An outline of the steps: as §1
For the next data set, the system named is WiDr. Put plainly: Cytostatic activity against human WiDr cells preincubated for 24 hrs under serum free condition followed by compound washout and further incubation for 48 hrs in presence of serum by MTT assay. It is filed as functional, cell-based. An outline of the steps:
as §1

For the next data set, the system named is HepG2. Put plainly: Cytostatic activity against human HepG2 cells preincubated for 24 hrs under serum free condition followed by compound washout and further incubation for 48 hrs in presence of serum by MTT assay. Type of data set: functional, cell-based. The essentials:
as §1

A further data set has as its system NCI-H1650. As to the kind of experiment: Cytostatic activity against human NCI-H1650 cells preincubated for 24 hrs under serum free condition followed by compound washout and further incubation for 48 hrs in presence of serum by MTT assay. It is filed as functional, cell-based. The essentials:
as §1

Data set [5] has as its system NCI-H1975. Put plainly: Cytostatic activity against human NCI-H1975 cells preincubated for 24 hrs under serum free condition followed by compound washout and further incubation for 48 hrs in presence of serum by MTT assay. It is filed as functional, cell-based. The essentials:
as §1

A further data set relates to DU-145. As to the kind of experiment: Cytostatic activity against human DU145 cells preincubated for 24 hrs under serum free condition followed by compound washout and further incubation for 48 hrs in presence of serum by MTT assay. Type of data set: functional, cell-based. An outline of the steps: as §1
Another data set concerns HCT-116. As to the kind of experiment: Potency index, ratio of compound IC50 to Daunomycin IC50 for human HCT116 cells preincubated for 24 hrs under serum free condition followed by compound washout and further incubation for 48 hrs in presence of serum by MTT assay. It is filed as functional.
Data set [6] in a line: Drug uptake in mitochondria of human HT-29 cells assessed as increase in fluorescence at 50 uM after 30 mins by MitoTracker deep red staining based confocal microscopic analysis. Type of data set: ADME. The conditions noted are these: ht-29, 0.5 h. The essentials:
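HT-29 cells were exposed to 50 µM conjugate for 30 min before imaging. Lysosomes were stained with LysoTracker Deep Red and mitochondria with MitoTracker Deep Red. Confocal imaging detected Dau at 550–600 nm.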

The test system of data set [7] is U-87 MG. As to the kind of experiment: Potency index, ratio of compound IC50 to Daunomycin IC50 for human U87 cells preincubated for 24 hrs under serum free condition followed by compound washout and further incubation for 48 hrs in presence of serum by MTT assay. It is filed as functional, U-87MG ATCC.
In data set [8] the test system is HT-29. As to the kind of experiment: Potency index, ratio of compound IC50 to Daunomycin IC50 for human HT-29 cells preincubated for 24 hrs under serum free condition followed by compound washout and further incubation for 48 hrs in presence of serum by MTT assay. It is filed as functional.
Another data set concerns CT26.WT. Put plainly: Potency index, ratio of compound IC50 to Daunomycin IC50 for mouse CT26.WT cells preincubated for 24 hrs under serum free condition followed by compound washout and further incubation for 48 hrs in presence of serum by MTT assay. It is filed as functional.
The next data set deals with A549. As to the kind of experiment: Potency index, ratio of compound IC50 to Daunomycin IC50 for human A549 cells preincubated for 24 hrs under serum free condition followed by compound washout and further incubation for 48 hrs in presence of serum by MTT assay. Type of data set: functional.
Data set [9] concerns NCI-H1975. Put plainly: Potency index, ratio of compound IC50 to Daunomycin IC50 for human NCI-H1975 cells preincubated for 24 hrs under serum free condition followed by compound washout and further incubation for 48 hrs in presence of serum by MTT assay. Type of data set: functional.
Data set [10] can be described thus: Potency index, ratio of compound IC50 to Daunomycin IC50 for human PECAPJ41 cells preincubated for 24 hrs under serum free condition followed by compound washout and further incubation for 48 hrs in presence of serum by MTT assay. Type of data set: functional.
The next data set deals with PANC-1. As to the kind of experiment: Potency index, ratio of compound IC50 to Daunomycin IC50 for human PANC1 cells preincubated for 24 hrs under serum free condition followed by compound washout and further incubation for 48 hrs in presence of serum by MTT assay. It is filed as functional.
In data set [11] the test system is HT-29. Put plainly: Antitumor activity against human HT-29 cells xenografted in SCID mouse assessed as tumor growth inhibition by measuring decrease in tumor weight at 38.3 mg/kg, ip administered thrice in first week and twice in second week (on days 13, 16, 20, 23 and 27) starting from 13 days post inoculation measured at day 30 post inoculation relative to control. The conditions noted are these: HT-29, ip. It is filed as functional. The essentials:
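Orthotopic HT-29 tumours in female SCID mice aged 6–8 weeks (22–27 g), 8 per group. Conjugates were given i.p. in water for injection at 10 mg/kg Dau content on days 13, 16, 20, 23 and 27. The study ended on day 30. Tumours were weighed against solvent controls, and livers were weighed as a toxicity read-out.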
(In general: A xenograft is tissue or cells of one species grown in another, often human tumour cells in immunodeficient mice.)

A short description of data set [12]: Toxicity in SCID mouse xenografted with human HT-29 cells assessed as animal death at 38.3 mg/kg, ip administered thrice in first week and twice in second week (on days 13, 16, 20, 23 and 27) starting from 13 days post inoculation measured upto 30 days post inoculation. The following applies: in vivo. Type of data set: organism-based. An outline of the steps:
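Female SCID mice (6–8 weeks, 22–27 g) with orthotopic HT-29 colon tumours. Conjugates given i.p. in distilled water for injection at 10 mg/kg Dau content (36.6 or 38.3 mg/kg conjugate) on days 13, 16, 20, 23 and 27, 8 mice/group. Study ended day 30; deaths and body weight recorded against a solvent-treated control group.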

The nature of data set [13]: Solubility of compound. Type of data set: physicochemical.
Data set [14] in a line: Drug uptake in human HT-29 cells cytoplasm at 50 uM after 90 mins by fluorescence based confocal microscopic analysis. The following applies: ht-29, 1.5 h. Type of data set: ADME, subcellular. The essentials: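 HT-29 cells were incubated with 50 µM compound in RPMI for 90 min. Imaging was by confocal microscopy, with Dau detected at 550–600 nm emission.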
Data set [15] can be described thus: Drug uptake in human HT-29 cells incubated for 3 hrs by flow cytometry. It is filed as ADME, cell-based. The following applies: ht-29, 3 h. An outline of the steps:
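HT-29 cells were exposed to 100 µM conjugate for 3 h. Flow cytometry recorded the percentage of Dau-positive cells and the mean fluorescence intensity, in duplicate.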
Background: Flow cytometry measures light scatter and fluorescence of single cells or particles in a stream.

In the case of `COc1cccc2c1C(=O)c1c(O)c3c(c(O)c1C2=O)C[C@@](O)(/C(C)=N/OCC(=O)N[C@@H](CC(C)C)C(=O)N[C@@H](CCCNC(=N)N)C(=O)N[C@@H](CCCNC(=N)N)C(=O)N[C@@H](Cc1ccc(O)cc1)C(=O)N[C@H](C(=O)N[C@@H](Cc1cnc[nH]1)C(=O)N[C@@H](CC(C)C)C(=O)N[C@@H](Cc1ccccc1)C(=O)N[C@@H](Cc1ccc(O)cc1)C(=O)N[C@@H](C)C(=O)N[C@H](C(N)=O)[C@@H](C)O)C(C)C)C[C@@H]3O[C@H]1C[C@H](N)[C@H](O)[C@H](C)O1` (X1-LRRYVHLFYAT-NH2), the Stability result in data set [1] and in data set [2] was “Stable” in each case. Moreover, the Drug metabolism entry in data set [3] is “Metabolite_Detected”. Moreover, the IC50 in the data set on U-87 MG [4] is 6.6 µM; with MCF7, 11.1 µM; with WiDr it was 15.1 µM; in the data set with HepG2, 4.7 µM; with NCI-H1650 it was 2.9 µM; with NCI-H1975 [5], 3.7 µM. In the data set with DU-145, the IC50 came out at 3.5 µM. Also, the “Ratio IC50” value is reported as 57 with HCT-116; 236.9 in the data set with U-87 MG [7]; 57.1 in the data set on HT-29 [8]; 66 in the data set with CT26.WT; 86.1 in the data set on A549; 279.9 in the data set with NCI-H1975 [9]. The figures for the “Ratio IC50” value (in data set [10]; in the data set with PANC-1) were 165.7 and 57.7, respectively. For the same molecule, the Drug uptake result is listed as “Not Active” in data set [6], “Active” in data set [14] and “Dose-dependent effect” in data set [15]. Besides, the inhibition in vivo at 38.3 mg/kg in the data set on HT-29 [11] was determined as 89%. For the same molecule, in [12], the Activity result is “Non-Toxic”. Also, in [13], the solubility entry is “Soluble”.
